Data reported in ChEMBL document CHEMBL4261570, “Design, Synthesis and Preliminary Antimicrobial Evaluation of N-Alkyl Chain Tethered C-5 Functionalized Bis-Isatins” (Medchemcomm, 2017).
pIC50: −log10 of the molar value. Active and inactive are the calls of the source. The calls are words filed in the database; no cut-off is given here.

How the values were obtained:
Naegleria fowleri = assay: Antiparasitic activity against Naegleria fowleri KUL trophozoites assessed as parasite growth inhibition after 48 hrs by ATP bioluminescence-based CellTiter-Glo luminescent cell viability assay; format: functional, organism-based
Summary of the method: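 Strain KUL trophozoites cultured axenically in Nelson's medium with 10% FBS at 37 °C. Each well held 10 000 trophozoites, incubated under aerobic conditions without the anaerobe pouch. Read-out was CellTiter-Glo luminescence. Positive control was 50 μM amphotericin B. Hits were serially diluted in triplicate, 8 points from 0.39 to 50 μM, and EC50 was taken from dose-response curves.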

Escherichia coli = assay: Toxicity in Escherichia coli K-12 MG1655 at 100 uM measured after overnight incubation by disc diffusion method; format: organism-based, K-12 substr. MG1655; conditions: in vivo
Summary of the method: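 Grown in Luria broth at 37 °C under aerobic conditions. Blank 6 mm discs were soaked 20 min at room temperature in a 100 μM working dilution in medium. Discs were placed on streaked agar alongside DMSO vehicle and antibiotic discs (levofloxacin, gentamicin), incubated overnight at 37 °C, and inhibition zones measured in mm.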

[1] = tested on: Lacticaseibacillus rhamnosus; assay: Toxicity in Lactobacillus rhamnosus ATCC 53103 at 100 uM measured after overnight incubation by disc diffusion method; format: organism-based, GG; conditions: in vivo
Summary of the method: (§1)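 Grown in Lactobacilli MRS at 37 °C under anaerobic conditions. Blank 6 mm discs were soaked 20 min at room temperature in a 100 μM working dilution in medium. Discs were placed on streaked agar alongside DMSO vehicle and antibiotic discs (levofloxacin, gentamicin), incubated overnight at 37 °C, and zones of inhibition measured in mm.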

Giardia intestinalis [2] = assay: Antiparasitic activity against Giardia lamblia WB trophozoites assessed as parasite growth inhibition at 50 uM after 48 hrs by ATP bioluminescence-based CellTiter-Glo luminescent cell viability assay relative to control; format: functional; conditions: Giardia duodenalis; for inhibition of growth at 50 µM: read-out: GI
Summary of the method: (§2)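 Trophozoites kept axenically in TYI-S-33 with penicillin and streptomycin. Each well held 5000 trophozoites and was incubated 48 h at 37 °C under anaerobic conditions in a GasPak pouch. Read-out was CellTiter-Glo ATP luminescence. Controls were 0.5% DMSO vehicle and 30 μM metronidazole. Primary screen at 50 μM in duplicate; hits were those above 50% inhibition. EC50 came from triplicate 8-point series (0.39–50 μM) and dose-response curves.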

[3] = tested on: Limosilactobacillus reuteri; assay: Toxicity in Lactobacillus reuteri ATCC 23272 at 100 uM measured after overnight incubation by disc diffusion method; format: organism-based; conditions: in vivo; summary of the method: as §1
Trichomonas vaginalis = assay: Antiparasitic activity against Trichomonas vaginalis assessed as parasite growth inhibition at 50 uM after 24 hrs by hemacytometer relative to control; format: functional; conditions: read-out: GI
Summary of the method: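 G3 strain cultured in TYM Diamond's medium in 15 mL tubes, with compound in DMSO. Controls were untreated and 0.1% DMSO. After 24 h, cells were counted by hemacytometer and normalized to the DMSO controls. Screening was at 50 μM. IC50 came from titrations of 5–40 μM with variable-slope regression, 4 independent trials on different days, and was then re-confirmed.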

[4] = tested on: Lactobacillus acidophilus; assay: Toxicity in Lactobacillus acidophilus ATCC 43560 at 100 uM measured after overnight incubation by disc diffusion method; format: organism-based; conditions: in vivo; summary of the method: as §1
Giardia intestinalis [5] = assay: Antiparasitic activity against Giardia lamblia WB trophozoites assessed as parasite growth inhibition after 48 hrs by ATP bioluminescence-based CellTiter-Glo luminescent cell viability assay; format: functional, organism-based; conditions: Giardia duodenalis; summary of the method: as §2
Entamoeba histolytica = assay: Antiparasitic activity against Entamoeba histolytica HM-1:IMSS trophozoites assessed as parasite growth inhibition at 50 uM after 48 hrs by ATP bioluminescence-based CellTiter-Glo luminescent cell viability assay relative to control; format: functional; conditions: for inhibition of growth at 50 µM: read-out: GI; summary of the method: as §2
Saccharomyces cerevisiae [6] = assay: Antifungal activity against Saccharomyces cerevisiae BY4741 assessed as fungal growth at 500 uM after 48 hrs by microtiter plate liquid bioassay (reference value: 100%); format: functional
Saccharomyces cerevisiae [7] = assay: Antifungal activity against Saccharomyces cerevisiae BY4741 assessed as fungal growth at 500 uM after 24 hrs by microtiter plate liquid bioassay (reference value: 100%); format: functional
Aspergillus parasiticus [8] = assay: Antifungal activity against Aspergillus parasiticus NRRL5862 assessed as fungal growth at 500 uM after 48 hrs by microtiter plate liquid bioassay (reference value: 100%); format: functional
Summary of the method: (§3)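 A. parasiticus grown at 35 °C on PDA. Liquid assay in RPMI 1640, 3 × 104 to 5 × 10^4 CFU per mL, triplicate wells, 35 °C. Compounds in DMSO (<2% in media). No-treatment wells carry matched DMSO. Wells scored visually 0–4 versus the no-treatment control: 0 clear, 1 25%, 2 50%, 3 75%, 4 no reduction. Scoring follows CLSI M38-A.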

Aspergillus parasiticus [9] = assay: Antifungal activity against Aspergillus parasiticus NRRL5862 assessed as fungal growth at 500 uM after 24 hrs by microtiter plate liquid bioassay (reference value: 100%); format: functional; summary of the method: as §3

Row | Compound | pIC50 (Naegleria fowleri) | Activity (Escherichia coli) | Activity [1] | inhibition of growth at 50 µM (Giardia intestinalis [2]) | Activity [3] | inhibition of growth at 50 µM (Trichomonas vaginalis) | Activity [4] | pIC50 (Giardia intestinalis [5]) | inhibition of growth at 50 µM (Entamoeba histolytica) | growth inhibition (GI) (Entamoeba histolytica) | growth inhibition (GI) (Giardia intestinalis [2]) | Activity (Saccharomyces cerevisiae [6]) | Activity (Saccharomyces cerevisiae [7]) | Activity (Aspergillus parasiticus [8]) | Activity (Aspergillus parasiticus [9])
1 | C[C@@H]1[C@H](O)[C@@H](C)/C=C/C=C/C=C/C=C/C=C/C=C/C=C/[C@H](O[C@@H]2O[C@H](C)[C@@H](O)[C@H](N)[C@@H]2O)C[C@@H]2O[C@](O)(C[C@@H](O)C[C@@H](O)[C@H](O)CC[C@@H](O)C[C@@H](O)CC(=O)O[C@H]1C)C[C@H](O)[C@H]2C(=O)O [AMPHOTERICIN B] | 6.70 | – | – | – | – | – | – | – | – | – | – | – | – | – | –
2 | O=C1C(=O)N(CCCCCCCCN2C(=O)C(=O)c3ccccc32)c2ccccc21 | – | Non-Toxic | Non-Toxic | 80.7% | Non-Toxic | 30.3% | Non-Toxic | 4.42 | 100% | – | – | – | – | – | –
3 | O=C1C(=O)N(CCCCCCN2C(=O)C(=O)c3cc(Br)ccc32)c2ccccc21 | – | Non-Toxic | Non-Toxic | 43.2% | Non-Toxic | 100% | Non-Toxic | – | – | inactive | – | – | – | – | –
4 | O=C1C(=O)N(CCCN2C(=O)C(=O)c3ccccc32)c2ccccc21 | – | Non-Toxic | Non-Toxic | 7.84% | Non-Toxic | 96.8% | Non-Toxic | – | – | inactive | – | – | – | – | –
5 | O=C1C(=O)N(CCCCCCN2C(=O)C(=O)c3ccccc32)c2ccccc21 | – | Non-Toxic | Non-Toxic | 9.68% | Non-Toxic | 45.5% | Non-Toxic | – | – | inactive | – | – | – | – | –
6 | O=C1C(=O)N(CCCN2C(=O)C(=O)c3cc(Cl)ccc32)c2ccccc21 | – | Non-Toxic | Non-Toxic | – | Non-Toxic | 100% | Non-Toxic | – | – | inactive | inactive | – | – | – | –
7 | O=C1C(=O)N(CCCCCN2C(=O)C(=O)c3ccccc32)c2ccccc21 | – | Non-Toxic | Non-Toxic | 94.3% | Non-Toxic | 90.9% | Non-Toxic | 4.59 | 100% | – | – | – | – | – | –
8 | O=C1C(=O)N(CCCCN2C(=O)C(=O)c3cc(Cl)ccc32)c2ccccc21 | – | Non-Toxic | Non-Toxic | – | Non-Toxic | 100% | Non-Toxic | – | – | inactive | inactive | 75% | 25% | 100% | 100%
9 | O=C1C(=O)N(CCN2C(=O)C(=O)c3ccccc32)c2ccccc21 | – | Non-Toxic | Non-Toxic | 6.75% | Non-Toxic | 96.8% | Non-Toxic | – | – | inactive | – | – | – | – | –
10 | CCCCCCCCOC(=O)c1cc(O)c(O)c(O)c1 [OCTYL_GALLATE] | – | – | – | – | – | – | – | – | – | – | – | 0% | 0% | 0% | 0%
11 | O=C1C(=O)N(CCCCCN2C(=O)C(=O)c3cc(Br)ccc32)c2ccccc21 | – | Non-Toxic | Non-Toxic | – | Non-Toxic | 100% | Non-Toxic | – | – | inactive | inactive | 100% | 50% | 100% | 100%
12 | O=C1C(=O)N(CCCCN2C(=O)C(=O)c3ccccc32)c2ccccc21 | – | Non-Toxic | Non-Toxic | 11.6% | Non-Toxic | 61.3% | Non-Toxic | – | – | inactive | – | – | – | – | –
13 | O=C1C(=O)N(CCCCN2C(=O)C(=O)c3cc(F)ccc32)c2ccccc21 | – | Non-Toxic | Non-Toxic | 1.2% | Non-Toxic | 100% | Non-Toxic | – | – | inactive | – | – | – | – | –
14 | O=C1C(=O)N(CCN2C(=O)C(=O)c3cc(Br)ccc32)c2ccccc21 | – | Non-Toxic | Non-Toxic | – | Non-Toxic | 100% | Non-Toxic | – | – | inactive | inactive | – | – | – | –
15 | O=C1C(=O)N(CCCCCCCCN2C(=O)C(=O)c3cc(F)ccc32)c2ccccc21 | – | Non-Toxic | Non-Toxic | – | Non-Toxic | 100% | Non-Toxic | – | 13.8% | – | inactive | – | – | – | –
16 | O=C1C(=O)N(CCCCCCN2C(=O)C(=O)c3cc(Cl)ccc32)c2ccccc21 | – | Non-Toxic | Non-Toxic | 94.5% | Non-Toxic | 93.9% | Non-Toxic | 4.50 | – | inactive | – | – | – | – | –
17 | O=C1C(=O)N(CCCCCCCCN2C(=O)C(=O)c3cc(Br)ccc32)c2ccccc21 | – | Non-Toxic | Non-Toxic | 51.1% | Non-Toxic | 96.8% | Non-Toxic | – | – | inactive | – | – | – | – | –
18 | O=C1C(=O)N(CCN2C(=O)C(=O)c3cc(F)ccc32)c2ccccc21 | – | Non-Toxic | Non-Toxic | 8.15% | Non-Toxic | 45.5% | Non-Toxic | – | – | inactive | – | – | – | – | –
19 | O=C1C(=O)N(CCCCCCCCN2C(=O)C(=O)c3cc(Cl)ccc32)c2ccccc21 | – | Non-Toxic | Non-Toxic | 8.56% | Non-Toxic | 75.8% | Non-Toxic | – | – | inactive | – | – | – | – | –
20 | O=C1C(=O)N(CCCCCCN2C(=O)C(=O)c3cc(F)ccc32)c2ccccc21 | – | Non-Toxic | Non-Toxic | 30.9% | Non-Toxic | 100% | Non-Toxic | – | – | inactive | – | – | – | – | –
21 | O=C1C(=O)N(CCCBr)c2ccccc21 | – | Non-Toxic | Non-Toxic | 22.9% | Non-Toxic | 59.9% | Non-Toxic | – | 1.32% | – | – | 75% | 50% | 100% | 75 - 100%
22 | CCCCCCCCCCCCCCCCOP(=O)([O-])OCC[N+](C)(C)C [MILTEFOSINE] | 4.26 | – | – | – | – | – | – | – | – | – | – | – | – | – | –
